Molecules are shown by their SMILES. Activity calls are given as the source filed them. The calls are words filed in the database; no cut-off is given here.

This is an account of results in ChEMBL document CHEMBL1142328, “Imidazolidines as new anti-Trypanosoma cruzi agents: biological evaluation and structure-activity relationships” (Bioorg Med Chem, 2008).

Experiment [1] has as its system Trypanosoma cruzi. Briefly: Growth inhibition of Trypanosoma cruzi epimastigotes Tulahuen 2. The format is functional, organism-based. Put shortly:
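Epimastigotes grown axenically at 28 °C in BHI-Tryptose with 5% FBS. Stationary-phase (10-day) cells inoculated at 1×10^6 cells/mL into medium with drug (DMSO stock, final DMSO ≤0.4%; 0.4% DMSO control). Growth followed by A600 daily. IC50 = concentration reducing the day-5 absorbance ratio vs control to 50%, over increasing concentrations. Means of three experiments.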

For experiment [2], the system named is Trypanosoma cruzi. Briefly: Growth inhibition of Trypanosoma cruzi epimastigotes Tulahuen 2 at 25 uM. The class given is functional. Particulars: for inhibition of growth at 25 µM: read-out: GI. An outline of the steps: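 Epimastigotes in BHI-Tryptose + 5% FBS at 28 °C, inoculated at 1×10^6 cells/mL from 10-day stationary culture. Drug tested at 25 μM from DMSO stock (final DMSO ≤0.4%; 0.4% DMSO control). Inhibition % = {1 − [(Ap − A0p)/(Ac − A0c)]}×100 using A600 at day 0 and day 5. Means of three experiments.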

In experiment [3] the test system is Trypanosoma cruzi. Briefly: Increase in glycine metabolite excretion in cell free medium of Trypanosoma cruzi Y relative to control. The class given is functional, organism-based. An outline of the steps:
(§1)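 Parasites treated with compound for 2 days. 5 mL of culture centrifuged at 1500g, 10 min, 4 °C. Parasite-free supernatant stored at −20 °C, then analysed by 1H NMR. Metabolite signals confirmed by spiking and by a 4 µg/mL standard in phosphate buffer pH 7.4. Increase expressed as % relative to untreated cells.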

Experiment [4] deals with Trypanosoma cruzi. Briefly: Increase in alanine metabolite excretion in cell free medium of Trypanosoma cruzi Y relative to control. The class given is functional, organism-based. Put shortly: as §1
For experiment [5], the system named is Trypanosoma cruzi. As to the kind of experiment: Increase in lactose metabolite excretion in cell free medium of Trypanosoma cruzi Y relative to control. The format is functional, organism-based. Particulars: in the assay text read “lactate” for “lactose”. An outline of the steps:
as §1

The subject of experiment [6] is Trypanosoma cruzi. As to the kind of experiment: Increase in acetate metabolite excretion in cell free medium of Trypanosoma cruzi Y relative to control. The format is functional, organism-based. An outline of the steps: as §1

Broadly, the IC50 is the point on the concentration scale where inhibition reaches its midpoint. `Cc1ccc(CN2CCN(Cc3ccc(C)cc3)C2c2ccc(Cl)cc2)cc1` came in with an IC50 in experiment [1] of 9 µM. Moreover, the inhibition of growth at 25 µM in experiment [2] amounted to 100%.
Turning to `c1ccc(C2N(c3ccccc3)CCN2c2ccccc2)cc1`, in experiment [2], the inhibition of growth at 25 µM was found to be 39.6%.
With `Clc1ccc(CN2CCN(Cc3ccc(Cl)c(Cl)c3)C2c2ccccc2)cc1Cl`, the IC50 in experiment [1] was determined as 6.4 µM. The inhibition of growth at 25 µM in experiment [2] was 100%.
In experiment [1], `Clc1ccc(CNCCNCc2ccc(Cl)cc2)cc1` showed an IC50 of 2 µM.
Consider `Clc1ccc(CN2CCN(Cc3ccc(Cl)cc3)C2c2cccc(Cl)c2)cc1`, for which half-maximal inhibition in experiment [1] (IC50) required 4.7 µM. Further, in experiment [2], the inhibition of growth at 25 µM was found to be 100%.
With `Brc1ccc(N2CCN(CN3CCN(c4ccc(Br)cc4)C3)C2)cc1`, the inhibition of growth at 25 µM in experiment [2] came out at 0%.
As for `Oc1ccccc1CNCCNCc1ccccc1O`, the result in experiment [2] was inactive.
In turn, `COc1ccc(CN2CCN(Cc3ccc(OC)cc3)C2c2cccc(Cl)c2)cc1` came in with an IC50 in experiment [1] of 14 µM. For the same molecule, the inhibition of growth at 25 µM in experiment [2] came out at 95%.
As for `COc1ccc(CN2CCN(Cc3ccc(OC)cc3)C2c2ccccc2Cl)cc1`, the IC50 in experiment [1] turned out to be 25.3 µM. The inhibition of growth at 25 µM in experiment [2] was determined as 49%.
On the same counts, the results for `Clc1ccc(CN2CCN(Cc3ccc(Cl)cc3)C2c2ccc(Cl)c(Cl)c2)cc1` are 9 µM and 92%.
On the same counts, the results for `Cc1ccc(CN2CCN(Cc3ccc(C)cc3)C2c2cccc(Cl)c2)cc1` are 13.4 µM and 99%.
Molecule `Clc1ccc(C2N(Cc3ccccc3)CCN2Cc2ccccc2)cc1` had an IC50 in experiment [1] of 23.5 µM. In addition, in experiment [2], the inhibition of growth at 25 µM amounted to 60%.
`Clc1ccc(C2N(Cc3ccc(Cl)c(Cl)c3)CCN2Cc2ccc(Cl)c(Cl)c2)cc1` displayed an IC50 in experiment [1] of 25 µM. The inhibition of growth at 25 µM in experiment [2] worked out at 50%.
On the same counts, the results for `Cc1ccc(CN2CCN(Cc3ccc(C)cc3)C2c2ccccc2)cc1` are 12.5 µM and 100%.
As for `Clc1ccc(CN2CCN(Cc3ccc(Cl)cc3)C2c2ccccc2)cc1`, the IC50 in experiment [1] amounted to 5 µM. For the same molecule, the inhibition of growth at 25 µM in experiment [2] amounted to 94.5%.
`Cc1ccc(N2CCN(C)C2c2ccccc2)cc1` (stereo unspecified): the inhibition of growth at 25 µM in experiment [2] amounted to 8.9%.
For `c1ccc(CN2CCN(c3ccccc3)C2c2ccccc2)cc1` (stereo unspecified), the inhibition of growth at 25 µM in experiment [2] was determined as 45.1%.
As to `COc1ccc(CN2CCN(Cc3ccc(OC)cc3)C2C)cc1`, the midpoint of inhibition in experiment [1], the IC50, lay at 37 µM. For the same molecule, in experiment [2], the inhibition of growth at 25 µM is 40%.
In experiment [1], `Clc1cccc(CN2CCN(Cc3cccc(Cl)c3)C2)c1` showed an IC50 of 9.7 µM. In addition, the inhibition of growth at 25 µM in experiment [2] was determined as 100%.
As to `Clc1ccc(N2CCN(CN3CCN(c4ccc(Cl)cc4)C3)C2)cc1`, the inhibition of growth at 25 µM in experiment [2] is 0%.
For `Clc1ccc(CN2CCN(Cc3ccc(Cl)cc3)C2c2ccccc2Cl)cc1`, the IC50 in experiment [1] is 11 µM. In addition, in experiment [2], the inhibition of growth at 25 µM was 100%.
`O=[N+]([O-])c1ccc(C2N(Cc3ccc(Cl)cc3)CCN2Cc2ccc(Cl)cc2)cc1` showed a concentration for half-maximal inhibition (IC50) in experiment [1] of 14.5 µM. The inhibition of growth at 25 µM in experiment [2] was 100%.
Turning to `Cc1ccc(N2CCN(Cc3ccccc3)C2)cc1`, in experiment [2], the inhibition of growth at 25 µM came out at 44.2%.
Still for that read-out and setting: then `Clc1cccc(N2CCN(CN3CCN(c4cccc(Cl)c4)C3)C2)c1`, with 8%.
Take `COc1ccc(CN2CCN(Cc3ccc(OC)cc3)C2c2ccccc2)cc1`: the midpoint of inhibition in experiment [1], the IC50, lay at 1.1 µM. For the same molecule, the inhibition of growth at 25 µM in experiment [2] is 75.3%.
`Clc1ccc(N2CCN(Cc3ccccc3)C2)cc1`: in experiment [2], the inhibition of growth at 25 µM was 64.7%.
As for `Clc1ccc(CN2CCN(Cc3ccc(Cl)c(Cl)c3)C2c2ccc(Cl)c(Cl)c2)cc1Cl`, the inhibition of growth at 25 µM in experiment [2] was 30%.
The same measure, in the same setting: to `CC1N(c2ccccc2)CCN1c1ccccc1` belongs 12.4%.
The same measure, in the same setting: to `c1ccc(CN2CCN(c3ccccc3)C2)cc1` belongs 17.2%; to `c1ccc(N2CCN(CN3CCN(c4ccccc4)C3)C2)cc1`, 0%.
`Clc1cccc(CN2CCN(Cc3cccc(Cl)c3)C2c2ccccc2)c1` returned an IC50 in experiment [1] of 14.7 µM. The inhibition of growth at 25 µM in experiment [2] stood at 100%.
`Clc1ccc(CN2CCN(Cc3ccc(Cl)c(Cl)c3)C2)cc1Cl` registered a half-maximal inhibitory concentration (IC50) in experiment [1] of 15.1 µM. The inhibition of growth at 25 µM in experiment [2] was 100%.
For the molecule `Oc1ccccc1CN1CCN(Cc2ccccc2O)C1c1ccccc1`, the inhibition of growth at 25 µM in experiment [2] turned out to be 4.8%.
For the molecule `Oc1cccc(C2N(Cc3ccc(Cl)cc3)CCN2Cc2ccc(Cl)cc2)c1`, the Activity stood at 60% in experiment [3], 40% in experiment [4], 30% in experiment [5] and 60% in experiment [6]. The IC50 in experiment [1] worked out at 4.6 µM. Also, in experiment [2], the inhibition of growth at 25 µM turned out to be 97.4%.
The molecule `Clc1ccc(CN2CCN(Cc3ccc(Cl)cc3)C2/C=C/c2ccccc2)cc1` registered an IC50 in experiment [1] of 10.2 µM. The inhibition of growth at 25 µM in experiment [2] worked out at 100%.
With `Cc1ccc(N2CCN(Cc3ccccc3)C2c2ccccc2)cc1` (stereo unspecified), the inhibition of growth at 25 µM in experiment [2] stood at 46%.
In experiment [1], `COc1ccc(CNCCNCc2ccc(OC)cc2)cc1` returned an IC50 of 16.2 µM.
In turn, `COc1ccc(CN2CCN(Cc3ccc(OC)cc3)C2c2ccc(Cl)cc2)cc1` yielded an IC50 in experiment [1] of 14.9 µM. In addition, in experiment [2], the inhibition of growth at 25 µM worked out at 100%.
As to `c1ccc(N2CCN(c3ccccc3)C2)cc1`, the inhibition of growth at 25 µM in experiment [2] came to 12.3%.
Same read-out and setting: to `O=[N+]([O-])c1ccc(N2CCN(CN3CCN(c4ccc([N+](=O)[O-])cc4)C3)C2)cc1` belongs 0%.
`CC1CS(=O)(=O)CCN1/N=C/c1ccc([N+](=O)[O-])o1` (stereo unspecified) [NIFURTIMOX]: the inhibition of growth at 25 µM in experiment [2] turned out to be 100%.
Turning to `Clc1ccc(CN2CCN(Cc3ccc(Cl)cc3)C2)cc1`, the IC50 in experiment [1] was found to be 10.3 µM. Further, the inhibition of growth at 25 µM in experiment [2] stood at 100%.
On the same counts, the results for `COc1ccc(C2N(Cc3ccc(Cl)cc3)CCN2Cc2ccc(Cl)cc2)cc1` are 5 µM and 100%.
For `Clc1ccc(N2CCN(Cc3ccccc3)C2c2ccccc2)cc1` (stereo unspecified), the inhibition of growth at 25 µM in experiment [2] stood at 70.4%.
`Clc1ccc(CN2CCN(Cc3ccc(Cl)cc3)C2c2ccco2)cc1` came in with an IC50 in experiment [1] of 4.3 µM. In addition, the inhibition of growth at 25 µM in experiment [2] turned out to be 89.4%.
On the same counts, the results for `Clc1ccc(CN2CCN(Cc3ccc(Cl)cc3)C2c2ccc(Cl)cc2)cc1` are 8.9 µM and 100%.
Turning to `Brc1cccc(N2CCN(CN3CCN(c4cccc(Br)c4)C3)C2)c1`, the inhibition of growth at 25 µM in experiment [2] stood at 10.8%.
For `CN1CCN(c2ccccc2)C1c1ccccc1` (stereo unspecified), the inhibition of growth at 25 µM in experiment [2] is 0%.
On the same count and under the same terms, then `c1ccc(CN2CCN(Cc3ccccc3)C2c2ccccc2)cc1`, with 63%.
As to `Clc1ccc(CN2CCN(Cc3ccc(Cl)c(Cl)c3)C2c2ccco2)cc1Cl`, the Activity is 15% in experiment [3], 30% in experiment [4], 10% in experiment [5] and 10% in experiment [6]. In experiment [1], this molecule returned an IC50 of 4.1 µM. In experiment [2], the inhibition of growth at 25 µM came to 93.9%.
In turn, `COc1ccc(CN2CCN(Cc3ccc(OC)cc3)C2c2ccc([N+](=O)[O-])cc2)cc1` returned an IC50 in experiment [1] of 16.5 µM. Besides, in experiment [2], the inhibition of growth at 25 µM was 83%.
For the molecule `COc1ccc(N2CCN(CN3CCN(c4ccc(OC)cc4)C3)C2)cc1`, the inhibition of growth at 25 µM in experiment [2] turned out to be 0%.
The molecule `COc1ccc(CN2CCN(Cc3ccc(OC)cc3)C2c2ccc(Cl)c(Cl)c2)cc1` gave an IC50 in experiment [1] of 16 µM. The inhibition of growth at 25 µM in experiment [2] is 91%.
Consider `Cc1ccc(N2CCN(CN3CCN(c4ccc(C)cc4)C3)C2)cc1`, for which the inhibition of growth at 25 µM in experiment [2] came to 0%.
As to `Oc1ccccc1C1N(Cc2ccc(Cl)cc2)CCN1Cc1ccc(Cl)cc1`, 4.3 µM corresponded to half-maximal inhibition in experiment [1] (IC50). Further, the inhibition of growth at 25 µM in experiment [2] was found to be 86.8%.
As to `COc1ccc(CN2CCN(Cc3ccc(OC)cc3)C2/C=C/c2ccccc2)cc1`, the IC50 in experiment [1] was determined as 10 µM. The inhibition of growth at 25 µM in experiment [2] was 98.6%.
Consider `COc1ccc(CN2CCN(Cc3ccc(OC)cc3)C2c2cccc([N+](=O)[O-])c2)cc1`, for which 23 µM corresponded to half-maximal inhibition in experiment [1] (IC50). Besides, the inhibition of growth at 25 µM in experiment [2] amounted to 93%.
